Active and inactive are the calls of the source.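 How the source made its calls: active means compounds letting at most 1% of the green fluorescent tagged protein gather at the cell membrane; inactive means the rest.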
What follows are compounds tested against G-protein coupled receptor 55 (Homo sapiens) (UniProt Q9Y2T6) (assay: GPR55 antagonists blocking PKCbII-GFP membrane recruitment, SAR follow-up, imaging, HEK293 (AID 488947)). Details: HEK293 GPR55 + PKCbetaII-GFP.
Chain of G-protein coupled receptor 55 (Homo sapiens) (Q9Y2T6 whole entry, looked up): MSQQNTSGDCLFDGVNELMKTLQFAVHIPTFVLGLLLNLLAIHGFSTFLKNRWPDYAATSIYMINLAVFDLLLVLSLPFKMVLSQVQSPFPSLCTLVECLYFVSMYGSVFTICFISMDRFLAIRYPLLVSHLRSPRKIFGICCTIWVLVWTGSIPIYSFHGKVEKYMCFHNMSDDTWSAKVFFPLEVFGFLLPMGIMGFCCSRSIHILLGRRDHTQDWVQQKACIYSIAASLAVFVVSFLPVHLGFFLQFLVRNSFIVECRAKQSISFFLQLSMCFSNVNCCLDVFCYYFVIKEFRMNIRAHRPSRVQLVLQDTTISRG
Summary of the method: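 System – transfected HEK293 with GPR55 and PKCβII-GFP · Buffer or medium – serum-free MEM · Also added – 10 µM AM251 · Dosing – 4 doses, 10–100 µM · Schedule – compound pre-incubation 15 min at 37 °C, then AM251 exposure 30 min · Detection – fluorescence imaging of GFP after 1% PFA fixation, scored by eye · Replicates – duplicates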
`Cc1cc(C)c2nc(-c3ccccn3)cc(C(=O)Nc3ccc(S(=O)(=O)Nc4onc(C)c4C)cc3)c2c1` was tested, and the outcome was “active”.
For `Cc1nc(N2CCN(C(=O)c3ccco3)CC2)c2c3c(sc2n1)CCCC3`, the outcome was “active; +”.
In the case of `Cc1ccc(C2(C(=O)N3CCC(n4nc(-c5ccccc5)oc4=O)CC3)CC2)cc1`, the outcome is reported as “active”.

From PubChem BioAssay AID488947 (Sanford-Burnham Center for Chemical Genomics, 2010)
